One test has as its target T1, Peptide deformylase (Escherichia coli, UniProt Q9JN24).
T1 sequence (Q9JN24 whole entry): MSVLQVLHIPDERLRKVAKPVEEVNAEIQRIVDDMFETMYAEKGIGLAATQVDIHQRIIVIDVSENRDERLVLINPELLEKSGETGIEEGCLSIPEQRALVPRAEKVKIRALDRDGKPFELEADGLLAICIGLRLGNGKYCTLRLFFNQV
Kind of test: Inhibition of the isolated native Escherichia coli peptide deformylase (PDF).

Another test relates to Haemophilus influenzae. The test can be described thus: In vitro antibacterial activity against Haemophilus influenzae 11. Type of test: functional. The method in brief: (§1)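 Broth microdilution MIC per NCCLS guidelines; strains from in-house collection (ATCC and hospital isolates) stored at -80 °C; E. coli tested as permeable outer-membrane mutant DC2. MIC taken as lowest concentration preventing visible growth after 18 to 24 h at 37 °C.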

Another test deals with Moraxella catarrhalis. The test can be described thus: In vitro antibacterial activity against Moraxella catarrhalis RA21. The test is classed as functional. The method in brief: as §1
For a further test, the system named is Escherichia coli. The test can be described thus: In vitro antibacterial activity against Escherichia coli. Type of test: functional. The method in brief: as §1
Test [1] concerns the target Macrophage metalloelastase (Homo sapiens, UniProt P39900). Kind of test: Inhibition of human macrophage elastase, matrix metalloprotease-12 (MMP-12).
The next test concerns the target Collagenase 3 (Homo sapiens, UniProt P45452). Kind of test: Inhibition of Collagenase-3, matrix metalloprotease-13 (MMP-13).
In test [2] the target is T2, Endothelin-converting enzyme 1 (Homo sapiens, UniProt P42892).
T2 sequence (P42892 whole entry): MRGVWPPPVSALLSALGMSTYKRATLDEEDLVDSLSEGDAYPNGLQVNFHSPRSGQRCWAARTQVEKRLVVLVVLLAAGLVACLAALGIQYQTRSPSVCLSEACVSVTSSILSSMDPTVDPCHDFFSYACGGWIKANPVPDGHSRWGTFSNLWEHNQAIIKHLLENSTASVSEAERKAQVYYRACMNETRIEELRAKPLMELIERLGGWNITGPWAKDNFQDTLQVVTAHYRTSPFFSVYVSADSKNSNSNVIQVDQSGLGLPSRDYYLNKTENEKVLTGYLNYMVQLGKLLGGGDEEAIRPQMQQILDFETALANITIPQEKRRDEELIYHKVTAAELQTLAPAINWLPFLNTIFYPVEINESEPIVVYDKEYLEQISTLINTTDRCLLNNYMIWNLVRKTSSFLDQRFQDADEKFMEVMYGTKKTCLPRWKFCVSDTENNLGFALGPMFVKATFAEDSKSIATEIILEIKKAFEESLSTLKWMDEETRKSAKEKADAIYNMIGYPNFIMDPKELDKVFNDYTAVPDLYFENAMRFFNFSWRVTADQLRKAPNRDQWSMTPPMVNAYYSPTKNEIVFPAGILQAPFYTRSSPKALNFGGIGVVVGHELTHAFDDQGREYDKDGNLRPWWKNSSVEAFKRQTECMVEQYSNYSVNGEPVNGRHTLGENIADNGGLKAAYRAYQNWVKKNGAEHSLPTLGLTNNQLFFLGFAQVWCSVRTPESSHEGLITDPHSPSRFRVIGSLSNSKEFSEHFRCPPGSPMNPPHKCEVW
Kind of test: Inhibition against endothelin-converting enzyme.

A further test concerns the target Neprilysin (Homo sapiens, UniProt P08473). Kind of test: Inhibition against neutral endopeptidase.
The target in test [3] is Angiotensin-converting enzyme (Homo sapiens, UniProt P12821). Kind of test: Inhibition against angiotensin I converting enzyme.
Chain of Angiotensin-converting enzyme (P12821 whole entry): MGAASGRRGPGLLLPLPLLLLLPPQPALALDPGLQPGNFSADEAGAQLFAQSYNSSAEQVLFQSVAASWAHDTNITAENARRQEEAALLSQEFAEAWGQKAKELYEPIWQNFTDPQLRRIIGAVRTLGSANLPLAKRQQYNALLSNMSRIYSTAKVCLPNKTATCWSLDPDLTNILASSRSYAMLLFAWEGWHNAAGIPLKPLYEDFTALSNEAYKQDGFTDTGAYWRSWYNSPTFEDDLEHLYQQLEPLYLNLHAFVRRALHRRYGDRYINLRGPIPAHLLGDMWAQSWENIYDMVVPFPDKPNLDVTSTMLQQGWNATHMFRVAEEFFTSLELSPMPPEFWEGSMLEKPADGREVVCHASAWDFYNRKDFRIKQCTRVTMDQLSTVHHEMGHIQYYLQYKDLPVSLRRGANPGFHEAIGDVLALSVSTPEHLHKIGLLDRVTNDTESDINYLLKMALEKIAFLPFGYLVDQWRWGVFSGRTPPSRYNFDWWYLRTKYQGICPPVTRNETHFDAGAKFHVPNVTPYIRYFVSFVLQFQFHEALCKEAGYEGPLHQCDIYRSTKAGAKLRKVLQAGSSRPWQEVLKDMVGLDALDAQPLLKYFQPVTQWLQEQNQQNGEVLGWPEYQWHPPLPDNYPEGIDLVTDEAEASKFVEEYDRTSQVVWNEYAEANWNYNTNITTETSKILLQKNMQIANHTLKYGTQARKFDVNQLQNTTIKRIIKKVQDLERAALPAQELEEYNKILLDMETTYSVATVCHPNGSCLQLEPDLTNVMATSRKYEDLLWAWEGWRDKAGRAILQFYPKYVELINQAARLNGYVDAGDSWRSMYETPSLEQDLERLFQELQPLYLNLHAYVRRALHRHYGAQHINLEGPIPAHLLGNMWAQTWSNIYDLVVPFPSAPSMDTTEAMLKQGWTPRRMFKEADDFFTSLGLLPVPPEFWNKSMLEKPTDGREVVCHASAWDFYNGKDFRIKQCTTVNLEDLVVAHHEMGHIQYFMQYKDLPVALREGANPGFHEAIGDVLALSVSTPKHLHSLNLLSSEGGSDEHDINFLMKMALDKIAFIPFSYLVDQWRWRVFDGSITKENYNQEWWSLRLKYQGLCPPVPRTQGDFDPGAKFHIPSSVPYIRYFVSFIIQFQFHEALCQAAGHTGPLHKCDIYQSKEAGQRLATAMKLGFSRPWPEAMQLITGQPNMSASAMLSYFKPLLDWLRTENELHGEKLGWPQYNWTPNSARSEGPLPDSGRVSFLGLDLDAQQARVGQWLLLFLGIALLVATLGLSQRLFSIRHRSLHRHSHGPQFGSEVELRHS

By IC50 is commonly meant the concentration at which inhibition is half-maximal. Read a high IC50 as lower potency.

Each structure is given as a SMILES string. In brackets after ≈: the same amount, converted by molar mass.

Chain of Neprilysin (P08473 whole entry): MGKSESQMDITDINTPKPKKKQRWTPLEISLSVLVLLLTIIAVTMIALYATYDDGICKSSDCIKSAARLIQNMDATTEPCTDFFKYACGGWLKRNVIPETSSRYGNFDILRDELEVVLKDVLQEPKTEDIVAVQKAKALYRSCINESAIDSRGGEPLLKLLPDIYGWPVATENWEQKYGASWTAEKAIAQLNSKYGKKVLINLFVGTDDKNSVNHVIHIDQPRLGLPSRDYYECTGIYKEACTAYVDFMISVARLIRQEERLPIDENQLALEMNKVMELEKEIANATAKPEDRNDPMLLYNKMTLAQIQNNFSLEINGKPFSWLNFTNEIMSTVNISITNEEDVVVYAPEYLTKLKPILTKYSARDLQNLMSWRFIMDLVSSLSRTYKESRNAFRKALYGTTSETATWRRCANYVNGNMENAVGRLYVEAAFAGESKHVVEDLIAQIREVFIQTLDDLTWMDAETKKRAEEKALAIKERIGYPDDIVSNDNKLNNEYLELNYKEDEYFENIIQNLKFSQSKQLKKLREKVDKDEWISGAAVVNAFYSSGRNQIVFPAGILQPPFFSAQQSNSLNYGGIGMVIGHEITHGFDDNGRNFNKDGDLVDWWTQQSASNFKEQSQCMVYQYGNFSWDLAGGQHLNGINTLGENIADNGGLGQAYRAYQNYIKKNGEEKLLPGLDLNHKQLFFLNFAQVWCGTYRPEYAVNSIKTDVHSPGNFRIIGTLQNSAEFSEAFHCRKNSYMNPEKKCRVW
Chain of Macrophage metalloelastase (P39900 whole entry): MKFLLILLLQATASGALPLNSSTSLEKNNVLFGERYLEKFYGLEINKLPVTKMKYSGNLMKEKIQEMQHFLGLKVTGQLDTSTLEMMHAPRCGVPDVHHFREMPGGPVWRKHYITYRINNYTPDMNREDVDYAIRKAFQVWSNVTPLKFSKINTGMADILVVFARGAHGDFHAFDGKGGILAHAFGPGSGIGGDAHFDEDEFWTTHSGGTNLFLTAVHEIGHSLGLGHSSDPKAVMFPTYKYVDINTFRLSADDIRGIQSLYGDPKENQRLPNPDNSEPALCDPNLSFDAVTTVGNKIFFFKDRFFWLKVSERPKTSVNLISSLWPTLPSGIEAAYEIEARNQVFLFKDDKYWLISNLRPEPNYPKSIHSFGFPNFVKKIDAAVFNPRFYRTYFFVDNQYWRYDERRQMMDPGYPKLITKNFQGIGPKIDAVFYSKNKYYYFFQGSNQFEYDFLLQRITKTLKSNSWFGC

`O=C(CN1Cc2c(cccc2C(F)(F)F)NS1(=O)=O)NO` displayed an IC50 on Peptide deformylase of 130 nM. In addition, the MIC in the test with Haemophilus influenzae is 32 µg/mL (≈ 98.4 µM); in the test with Moraxella catarrhalis, 8 µg/mL (≈ 24.6 µM); against Escherichia coli it was above 64 µg/mL.
The matching figures for `O=C(CN1Cc2c(F)cccc2NS1(=O)=O)NO`: 870 nM, above 64 µg/mL, above 64 µg/mL and above 64 µg/mL.
In the case of `O=C(CN1Cc2c(Br)cccc2NC1=O)NO`, on Peptide deformylase, the IC50 stood at 49 nM. The MIC against Haemophilus influenzae stood at 16 µg/mL (≈ 53.3 µM); in the test with Moraxella catarrhalis, 4 µg/mL (≈ 13.3 µM); against Escherichia coli, 32 µg/mL (≈ 107 µM).
The like results for `CCCCN1c2cccc(Cl)c2CN(CC(=O)NO)S1(=O)=O` were, in that order, 590 nM, 64 µg/mL (≈ 184 µM), 2 µg/mL (≈ 5.75 µM) and above 64 µg/mL.
Consider `O=C(CN1Cc2c(Cl)cccc2NS1(=O)=O)NO`, for which the IC50 was 120 nM at Peptide deformylase; above 100000 nM in test [1]; above 500 nM on Collagenase 3; above 10000 nM in test [2]; above 100000 nM at Neprilysin; above 100000 nM in test [3]. The MIC is 16 µg/mL (≈ 54.8 µM) in the test with Haemophilus influenzae, 8 µg/mL (≈ 27.4 µM) against Moraxella catarrhalis and above 64 µg/mL against Escherichia coli.
Turning to `O=C(CN1Cc2c(Br)cccc2NS1(=O)=O)NO`, the IC50 against Peptide deformylase is 98 nM. For the same compound, the MIC was above 64 µg/mL with Haemophilus influenzae, 4 µg/mL (≈ 11.9 µM) with Moraxella catarrhalis and 32 µg/mL (≈ 95.2 µM) against Escherichia coli.
For `O=C(CN1Cc2c(Cl)cccc2N(Cc2ccccc2)S1(=O)=O)NO`, the MIC against Haemophilus influenzae stood at 32 µg/mL (≈ 83.8 µM); with Moraxella catarrhalis it was 8 µg/mL (≈ 21 µM); against Escherichia coli, 64 µg/mL (≈ 168 µM).
With `NNC(=O)CN1Cc2c(Cl)cccc2NC1=O`, at Peptide deformylase, the IC50 came out at 27000 nM. Further, the MIC against Escherichia coli came out at 50 µg/mL (≈ 196 µM).
Regarding `O=C(CN1Cc2ccccc2NC1=O)NO`, the MIC in the test with Haemophilus influenzae, in the test on Moraxella catarrhalis and against Escherichia coli was above 64 µg/mL each time.
Turning to `O=C(CN1Cc2c(F)cccc2NC1=O)NO`, at Peptide deformylase, the IC50 was determined as 870 nM. In addition, the MIC was 64 µg/mL (≈ 268 µM) in the test on Haemophilus influenzae, 16 µg/mL (≈ 66.9 µM) against Moraxella catarrhalis and above 64 µg/mL in the test with Escherichia coli.
Turning to `O=C(CN1Cc2c(Cl)cccc2NC1=O)NO`, the IC50 was 310 nM against Peptide deformylase; above 100000 nM in test [1]; 460 nM at Collagenase 3; above 10000 nM in test [2]; above 100000 nM at Neprilysin; 90000 nM in [3]. Besides, the MIC against Haemophilus influenzae was 8 µg/mL (≈ 31.3 µM); in the test on Moraxella catarrhalis, 2 µg/mL (≈ 7.82 µM); in the test on Escherichia coli it was 16 µg/mL (≈ 62.6 µM).
Consider `O=C(CN1Cc2ccccc2NS1(=O)=O)NO`, for which the IC50 at Peptide deformylase was found to be 760 nM. The MIC against Haemophilus influenzae, against Moraxella catarrhalis and against Escherichia coli was above 64 µg/mL each time.
`O=C(CN1Cc2c(Cl)cccc2N(CC2CC2)S1(=O)=O)NO` had an IC50 against Peptide deformylase of 110 nM. Also, the results for the MIC in the test on Haemophilus influenzae, against Moraxella catarrhalis and with Escherichia coli were 64 µg/mL (≈ 185 µM), 4 µg/mL (≈ 11.6 µM) and above 64 µg/mL, respectively.
Consider `O=C(CN1Cc2c(Cl)cccc2N(CCCc2ccccc2)S1(=O)=O)NO`, for which the MIC with Haemophilus influenzae was 32 µg/mL (≈ 78.1 µM); in the test on Moraxella catarrhalis it was 8 µg/mL (≈ 19.5 µM); with Escherichia coli, above 64 µg/mL.
On to `O=C(CN1Cc2c(cccc2C(F)(F)F)NC1=O)NO`, for which the IC50 against Peptide deformylase worked out at 230 nM. In addition, the results for the MIC in the test with Haemophilus influenzae, with Moraxella catarrhalis and against Escherichia coli were 64 µg/mL (≈ 221 µM), 8 µg/mL (≈ 27.7 µM) and 64 µg/mL (≈ 221 µM), respectively.
For the compound `O=C(CN1Cc2c(Br)cccc2N(CC2CC2)S1(=O)=O)NO`, the MIC against Haemophilus influenzae was determined as 64 µg/mL (≈ 164 µM); in the test with Moraxella catarrhalis it was 1 µg/mL (≈ 2.56 µM); with Escherichia coli, 64 µg/mL (≈ 164 µM).

(Values after ChEMBL document CHEMBL1134493, “2-(2-Oxo-1,4-dihydro-2H-quinazolin-3-yl)- and 2-(2,2-dioxo-1,4-dihydro-2H-2lambda6-benzo[1,2,6]thiadiazin-3-yl)-N-hydroxy-acetamides as potent and selective peptide deformylase inhibitors” (J Med Chem, 2001).)
